Laboratory results as given in ChEMBL document CHEMBL1151724, “Sesquiterpene lactones from Gonospermum gomerae and G. fruticosum and their cytotoxic activities” (J Nat Prod, 2008).
pIC50: −log10 of the molar value. Activity calls are given as the source filed them. No cut-off for these calls is given here.

What was measured:
[1] = tested on: HL-60; assay: Induction of apoptosis in human HL-60 cells upto 30 uM after 48 hrs by flow cytometry; format: functional, cell-based
Procedure, shortened: (§1)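 HL-60 cells exposed to 30 µM for 48 h. Hypodiploid (apoptotic) fraction quantified by flow cytometry; average ± SE of triplicate determinations from a representative experiment.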

[2] = tested on: A549; assay: Cytotoxicity against human A549 cells after 72 hrs by MTT assay; format: functional, cell-based; settings: A549, 72 h
Procedure, shortened: (§2)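 Exponentially growing cells, 1 × 10^4 per well in RPMI 1640 with 10% FBS, treated with 0.3-100 µM for 72 h. DMSO at most 0.1% (v/v). Viability read by MTT reduction as absorbance at 570 nm and expressed as survival relative to control wells. IC50 obtained by curve fitting; means ± SE of three independent experiments, each in triplicate.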

[3] = tested on: U-937; assay: Cytotoxicity against human U937 cells after 72 hrs by MTT assay; format: functional, cell-based; settings: U-937, 72 h; procedure, shortened: as §2
[4] = tested on: HL-60; assay: Cytotoxicity against human HL-60 cells after 72 hrs by MTT assay; format: functional, cell-based; settings: HL-60, 72 h; procedure, shortened: as §2
[5] = tested on: SK-MEL-1; assay: Cytotoxicity against human SK-MEL-1 cells after 72 hrs by MTT assay; format: functional, cell-based; settings: SK-MEL-1, 72 h; procedure, shortened: as §2
[6] = tested on: HL-60; assay: Cell cycle arrest in human HL-60 cells assessed as accumulation at G2-M phase at 30 uM after 48 hrs by flow cytometry; format: functional
Procedure, shortened: (§3)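 Cells grown in RPMI 1640 with 10% heat-inactivated FBS at 37 °C, 5% CO2, exposed to 30 µM for 48 h. Washed in ice-cold PBS, fixed in 75% ethanol at -20 °C for 1 h, then stained with 50 µg/mL propidium iodide plus 100 µg/mL RNase A for 1 h at 37 °C in the dark. Phase distribution read by flow cytometry; mean ± SEM of two experiments.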

[7] = tested on: HL-60; assay: Cell cycle arrest in human HL-60 cells assessed as accumulation at S phase at 30 uM after 48 hrs by flow cytometry; format: functional; procedure, shortened: as §3
[8] = tested on: HL-60; assay: Cell cycle arrest in human HL-60 cells assessed as accumulation at G0/G1 phase at 30 uM after 48 hrs by flow cytometry; format: functional; procedure, shortened: as §3
[9] = tested on: HL-60; assay: Cell cycle arrest in human HL-60 cells assessed as accumulation at sub G0/G1 phase at 30 uM after 48 hrs by flow cytometry; format: functional; procedure, shortened: as §3
[10] = tested on: HL-60; assay: Effect on cell death in human HL-60 cells assessed as induction of procaspase 3 cleavage at 30 uM; format: functional, cell-based
Procedure, shortened: (§4)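 HL-60 cells (1 × 10^6) treated in RPMI 1640, lysed in Tris-HCl pH 6.8 with 2% SDS and boiled. Lysates run on 12% SDS-PAGE, transferred to PVDF and probed with anti-caspase-3, -6 or -7 antibodies, then HRP secondary. Bands detected by chemiluminescence; loading checked by Ponceau S staining. One representative blot of three.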

[11] = tested on: HL-60; assay: Induction of apoptosis in human HL-60 cells at 30 uM after 48 hrs by flow cytometry; format: functional; procedure, shortened: as §1
[12] = tested on: HL-60; assay: Induction of apoptosis in human HL-60 cells assessed as internucleosomal DNA fragmentation at 30 uM after 24 hrs by ethidium bromide assay; format: functional, cell-based
Procedure, shortened: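 HL-60 cells exposed to 30 µM for 24 h. Total cellular DNA isolated, electrophoresed on 2% agarose, stained with ethidium bromide and inspected under UV for internucleosomal laddering.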

[13] = tested on: SK-MEL-1; assay: Induction of apoptosis in human SK-MEL-1 cells assessed as apoptotic bodies at 30 uM after 24 hrs by fluorescence microscopy; format: functional, cell-based
Procedure, shortened: (§5)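 HL-60 or SK-MEL-1 cells exposed to 30 µM, then DNA-stained with Hoechst 33258 (bisbenzimide). Chromatin condensation, fragmentation and apoptotic bodies assessed by fluorescence microscopy.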

[14] = tested on: SK-MEL-1; assay: Induction of apoptosis in human SK-MEL-1 cells assessed as fragmentated and condensed chromatin at 30 uM after 24 hrs by fluorescence microscopy; format: functional, cell-based; procedure, shortened: as §5
[15] = tested on: HL-60; assay: Induction of apoptosis in human HL-60 cells assessed as apoptotic bodies at 30 uM after 24 hrs by fluorescence microscopy; format: functional, cell-based; procedure, shortened: as §5
[16] = tested on: HL-60; assay: Induction of apoptosis in human HL-60 cells assessed as fragmentated and condensed chromatin at 30 uM after 24 hrs by fluorescence microscopy; format: functional, cell-based; procedure, shortened: as §5
[17] = tested on: HL-60; assay: Effect on cell death in human HL-60 cells assessed as induction of procaspase 6 cleavage at 30 uM; format: functional, cell-based; procedure, shortened: as §4
[18] = tested on: HL-60; assay: Effect on cell death in human HL-60 cells assessed as induction of procaspase 7 cleavage at 30 uM; format: functional, cell-based; procedure, shortened: as §4

SMILES: C=C1C(=O)O[C@H]2C[C@@]3(C)[C@H](OC(C)=O)CC[C@@](C)(O)[C@H]3[C@@H](O)[C@H]12
- Activity [1]: inactive
- pIC50 [2]: < 4.00
- pIC50 [3]: < 4.00
- pIC50 [4]: < 4.00
- pIC50 [5]: < 4.00

SMILES: C=C1C(=O)O[C@H]2C[C@@]3(C)[C@H](OC(C)=O)CCC(=C)[C@H]3[C@@H](OC(=O)/C(C)=C/C)[C@H]12
- Activity [1]: inactive

SMILES: C=C1C(=O)O[C@H]2/C=C(/C)[C@@H](OC(C)=O)CC/C(C)=C/[C@@H](OC(=O)/C(C)=C/C)[C@H]12
- Activity [1]: inactive

SMILES: C=C1C(=O)O[C@H]2C[C@@]3(C)[C@H](O)CCC(=C)[C@H]3[C@@H](OC(=O)/C(C)=C/C)[C@H]12
- Activity [1]: inactive

SMILES: C=CC(C)(O)C/C=C/C(C)(O)CCC(OC(C)=O)C(=C)C (stereo not given)
- Activity [1]: inactive

SMILES: COc1cc([C@@H]2c3cc4c(cc3[C@@H](O[C@@H]3O[C@@H]5CO[C@@H](C)O[C@H]5[C@H](O)[C@H]3O)[C@H]3COC(=O)[C@H]23)OCO4)cc(OC)c1O [ETOPOSIDE]
- Activity [6]: 2.6%
- Activity [7]: 17.1%
- Activity [8]: 29.4%
- Activity [9]: 47.7%
- pIC50 [2]: 5.23
- pIC50 [3]: 6.04
- pIC50 [4]: 6.60
- pIC50 [5]: < 4.52

SMILES: C=C1C(=O)O[C@H]2[C@H]1[C@@H](O)C[C@@]1(C)[C@H](O)CCC(=C)[C@@H]21
- Activity [1]: inactive

SMILES: C=C1CC[C@@H](OC(C)=O)[C@]2(C)C[C@H](OC(C)=O)[C@H]3C(=C)C(=O)O[C@@H]3C12 (stereo not given in full)
- Activity [10]: Active
- Activity [11]: 30%
- Activity [12]: Active
- Activity [13]: Active
- Activity [14]: Active
- Activity [15]: Active
- Activity [16]: Active
- Activity [6]: 18.5%
- Activity [7]: 22%
- Activity [8]: 26.8%
- Activity [9]: 30%
- pIC50 [2]: 4.14
- pIC50 [3]: 5.04
- pIC50 [4]: 5.03
- Activity [17]: Active
- Activity [18]: Active
- pIC50 [5]: 4.84

SMILES: C=C1C(=O)O[C@H]2C[C@@]3(C)[C@H](OC(C)=O)CC[C@@](C)(O)[C@H]3[C@@H](OC(C)=O)[C@H]12
- Activity [10]: Active
- Activity [11]: 12%
- Activity [12]: Active
- Activity [13]: Active
- Activity [14]: Active
- Activity [15]: Active
- Activity [16]: Active
- Activity [6]: 21.8%
- Activity [7]: 21.5%
- Activity [8]: 39.3%
- Activity [9]: 11.8%
- pIC50 [2]: < 4.00
- pIC50 [3]: 4.98
- pIC50 [4]: 4.88
- Activity [17]: Active
- Activity [18]: Active
- pIC50 [5]: 4.55

SMILES: C=C1C(=O)O[C@H]2/C=C(/C)[C@@H](O)CC/C(C)=C/[C@@H](OC(=O)/C(C)=C/C)[C@H]12
- Activity [1]: inactive

SMILES: C=C1C(=O)O[C@H]2C[C@@]3(C)[C@H](O)CC[C@@](C)(O)[C@H]3[C@@H](O)[C@H]12
- Activity [1]: inactive

SMILES: C=C1C[C@@H]2OC(=O)C(=C)[C@H]2[C@H](OC(=O)/C(C)=C\C)/C=C(\C)CCC1=O
- Activity [1]: inactive
